The values that follow come from ChEMBL document CHEMBL5696442, “Discovery of type II inhibitors of TGFβ-activated kinase 1 (TAK1) and mitogen-activated protein kinase kinase kinase kinase 2 (MAP4K2)” (J Med Chem, 2015).

In experiment [1] the target is Mitogen-activated protein kinase 10 (Homo sapiens, UniProt P53779). The experiment is described as follows: Inhibition of JNK3 Lys2 labeling site in human Huh-7 cells at 1 uM by KiNativ Profiling analysis relative to control. The class given is cell-based.
For experiment [2], the target named is Putative phosphatidylinositol 4-kinase alpha-like protein P2 (Homo sapiens) (UniProt A4QPH2). The experiment is described as follows: Inhibition of PI4KAP2 ATP labeling site in human Huh-7 cell lysate at 1 uM by KiNativ Profiling analysis relative to control. In kind it is subcellular.
Experiment [3] deals with T1, Serine/threonine-protein kinase D2 (Homo sapiens) (UniProt Q9BZL6).
T1 sequence (whole entry): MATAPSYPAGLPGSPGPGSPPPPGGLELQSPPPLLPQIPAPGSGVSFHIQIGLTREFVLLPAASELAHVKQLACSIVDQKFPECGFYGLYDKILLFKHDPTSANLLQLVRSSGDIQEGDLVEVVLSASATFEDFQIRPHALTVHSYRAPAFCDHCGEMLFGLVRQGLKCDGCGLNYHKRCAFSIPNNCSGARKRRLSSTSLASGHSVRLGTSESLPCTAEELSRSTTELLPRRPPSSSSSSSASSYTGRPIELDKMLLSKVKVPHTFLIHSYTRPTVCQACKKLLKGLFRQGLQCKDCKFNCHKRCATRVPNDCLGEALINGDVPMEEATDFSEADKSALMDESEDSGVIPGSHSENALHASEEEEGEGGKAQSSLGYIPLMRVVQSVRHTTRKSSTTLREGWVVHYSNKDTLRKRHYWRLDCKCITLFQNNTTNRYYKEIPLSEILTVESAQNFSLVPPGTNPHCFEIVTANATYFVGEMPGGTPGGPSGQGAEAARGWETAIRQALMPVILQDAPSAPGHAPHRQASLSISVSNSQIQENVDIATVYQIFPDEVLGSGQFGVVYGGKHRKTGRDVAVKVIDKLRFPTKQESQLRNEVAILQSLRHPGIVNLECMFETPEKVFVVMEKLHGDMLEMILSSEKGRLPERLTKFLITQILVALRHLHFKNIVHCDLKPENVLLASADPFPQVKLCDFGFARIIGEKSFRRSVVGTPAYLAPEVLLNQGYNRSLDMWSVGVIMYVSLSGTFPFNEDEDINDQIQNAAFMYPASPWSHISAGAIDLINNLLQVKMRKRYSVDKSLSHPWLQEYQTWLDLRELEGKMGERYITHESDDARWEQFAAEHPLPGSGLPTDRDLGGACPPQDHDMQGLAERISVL
The experiment is described as follows: Inhibition of PKD2 Lys2 labeling site in human Huh-7 cell lysate at 1 uM by KiNativ Profiling analysis relative to control. In kind it is subcellular.

Experiment [4] has as its target Serine/threonine-protein kinase 17A (Homo sapiens) (UniProt Q9UEE5). The experiment is described as follows: Inhibition of DRAK1 (unknown origin) at 1 uM by Ambit Kinomescan binding assay relative to control; values are per cent of control.
In experiment [5] the target is RAF proto-oncogene serine/threonine-protein kinase (Homo sapiens, UniProt P04049). The experiment is described as follows: Inhibition of RAF1 (unknown origin) Lys2 labeling site by KiNativ Profiling analysis.
In experiment [6] the target is Serine/threonine-protein kinase B-raf (Homo sapiens, UniProt P15056). The experiment is described as follows: Inhibition of BRAF (unknown origin) at 1 uM by Ambit Kinomescan binding assay relative to control.
The target of experiment [7] is T2, Myotonin-protein kinase (Homo sapiens) (UniProt Q09013).
T2 sequence (whole entry): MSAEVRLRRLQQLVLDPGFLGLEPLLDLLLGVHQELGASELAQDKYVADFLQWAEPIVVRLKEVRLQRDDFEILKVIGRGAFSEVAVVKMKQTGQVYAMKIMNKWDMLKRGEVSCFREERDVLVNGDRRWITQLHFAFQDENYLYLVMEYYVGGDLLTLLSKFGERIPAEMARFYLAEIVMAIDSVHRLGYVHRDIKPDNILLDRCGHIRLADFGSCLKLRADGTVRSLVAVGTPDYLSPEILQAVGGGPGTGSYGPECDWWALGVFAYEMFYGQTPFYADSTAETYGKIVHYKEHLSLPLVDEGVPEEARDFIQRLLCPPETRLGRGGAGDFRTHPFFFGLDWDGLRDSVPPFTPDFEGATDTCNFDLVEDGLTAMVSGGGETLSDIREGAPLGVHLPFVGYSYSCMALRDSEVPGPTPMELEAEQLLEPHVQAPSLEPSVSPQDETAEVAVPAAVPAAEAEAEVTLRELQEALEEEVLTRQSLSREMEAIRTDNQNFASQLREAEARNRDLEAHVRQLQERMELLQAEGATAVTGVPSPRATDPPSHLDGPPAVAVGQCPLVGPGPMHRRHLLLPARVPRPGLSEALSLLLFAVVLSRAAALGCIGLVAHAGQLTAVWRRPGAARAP
The experiment is described as follows: Inhibition of DMPK (unknown origin) at 1 uM by Ambit Kinomescan binding assay relative to control; values are per cent of control.

Experiment [8] addresses Fibroblast growth factor receptor 4 (Homo sapiens) (UniProt P22455). The experiment is described as follows: Inhibition of FGFR4 (unknown origin) at 1 uM by Ambit Kinomescan binding assay relative to control; values are per cent of control.
Experiment [9] concerns the target Wee1-like protein kinase 2 (Homo sapiens) (UniProt P0C1S8). The experiment is described as follows: Inhibition of WEE2 (unknown origin) at 1 uM by Ambit Kinomescan binding assay relative to control.
In experiment [10] the target is Cytoplasmic tyrosine-protein kinase BMX (Homo sapiens) (UniProt P51813). The experiment is described as follows: Inhibition of BMX (unknown origin) at 1 uM by Ambit Kinomescan binding assay relative to control; values are per cent of control.
Experiment [11] concerns the target Rho-associated protein kinase 2 (Homo sapiens) (UniProt O75116). The experiment is described as follows: Inhibition of ROCK2 Lys2 labeling site in human A-375 cells at 0.5 uM by KiNativ Profiling analysis relative to control. In kind it is cell-based. An outline of the steps:
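Live A375 melanoma cells treated with compound at 5 or 0.5 μM, then lysed. Lysate kinases were labeled with a lysine-reactive ATP or ADP-biotin probe. Inhibition was read as protection of labeling sites from the probe.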

Experiment [12] deals with Dual specificity tyrosine-phosphorylation-regulated kinase 1B (Homo sapiens) (UniProt Q9Y463). The experiment is described as follows: Inhibition of DYRK1B (unknown origin) at 10 uM by Ambit Kinomescan binding assay.
Experiment [13] deals with Calcium/calmodulin-dependent protein kinase type II subunit gamma (Homo sapiens) (UniProt Q13555). The experiment is described as follows: Inhibition of CAMK2G (unknown origin) at 10 uM by Ambit Kinomescan binding assay.
The target of experiment [14] is Cyclin-dependent kinase 14 (Homo sapiens) (UniProt O94921). The experiment is described as follows: Inhibition of PFTAIRE1 Lys1 labeling site in human A-375 cells at 5 uM by KiNativ Profiling analysis relative to control.
For experiment [15], the target named is Death-associated protein kinase 2 (Homo sapiens) (UniProt Q9UIK4). The experiment is described as follows: Inhibition of DAPK2 (unknown origin) at 10 uM by Ambit Kinomescan binding assay.

Each structure is given as a SMILES string. Activity calls are given as the source filed them. The calls are words filed in the database; no cut-off is given here.

Sequence of Death-associated protein kinase 2 (Homo sapiens) (Q9UIK4 whole entry, looked up): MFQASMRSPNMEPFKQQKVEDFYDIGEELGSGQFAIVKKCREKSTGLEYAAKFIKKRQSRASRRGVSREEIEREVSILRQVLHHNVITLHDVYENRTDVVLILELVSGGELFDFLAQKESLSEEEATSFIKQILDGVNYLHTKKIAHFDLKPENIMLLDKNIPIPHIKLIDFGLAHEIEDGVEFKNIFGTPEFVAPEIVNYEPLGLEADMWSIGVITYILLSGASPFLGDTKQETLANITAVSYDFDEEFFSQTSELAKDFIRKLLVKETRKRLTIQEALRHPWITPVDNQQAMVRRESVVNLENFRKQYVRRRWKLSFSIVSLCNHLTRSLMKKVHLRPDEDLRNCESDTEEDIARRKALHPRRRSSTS
Sequence of Serine/threonine-protein kinase 17A (Homo sapiens) (Q9UEE5 whole entry): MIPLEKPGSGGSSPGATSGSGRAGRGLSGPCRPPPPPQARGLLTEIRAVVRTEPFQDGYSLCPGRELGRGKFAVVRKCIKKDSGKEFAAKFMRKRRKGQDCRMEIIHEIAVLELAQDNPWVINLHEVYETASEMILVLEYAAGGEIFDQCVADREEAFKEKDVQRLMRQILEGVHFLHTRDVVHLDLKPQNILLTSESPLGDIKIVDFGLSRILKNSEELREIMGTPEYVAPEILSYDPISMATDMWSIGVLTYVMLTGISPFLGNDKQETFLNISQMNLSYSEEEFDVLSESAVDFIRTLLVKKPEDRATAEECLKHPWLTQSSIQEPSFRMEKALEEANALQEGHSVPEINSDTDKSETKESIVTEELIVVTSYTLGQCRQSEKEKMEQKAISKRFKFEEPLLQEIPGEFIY
Sequence of Cytoplasmic tyrosine-protein kinase BMX (Homo sapiens) (P51813 whole entry): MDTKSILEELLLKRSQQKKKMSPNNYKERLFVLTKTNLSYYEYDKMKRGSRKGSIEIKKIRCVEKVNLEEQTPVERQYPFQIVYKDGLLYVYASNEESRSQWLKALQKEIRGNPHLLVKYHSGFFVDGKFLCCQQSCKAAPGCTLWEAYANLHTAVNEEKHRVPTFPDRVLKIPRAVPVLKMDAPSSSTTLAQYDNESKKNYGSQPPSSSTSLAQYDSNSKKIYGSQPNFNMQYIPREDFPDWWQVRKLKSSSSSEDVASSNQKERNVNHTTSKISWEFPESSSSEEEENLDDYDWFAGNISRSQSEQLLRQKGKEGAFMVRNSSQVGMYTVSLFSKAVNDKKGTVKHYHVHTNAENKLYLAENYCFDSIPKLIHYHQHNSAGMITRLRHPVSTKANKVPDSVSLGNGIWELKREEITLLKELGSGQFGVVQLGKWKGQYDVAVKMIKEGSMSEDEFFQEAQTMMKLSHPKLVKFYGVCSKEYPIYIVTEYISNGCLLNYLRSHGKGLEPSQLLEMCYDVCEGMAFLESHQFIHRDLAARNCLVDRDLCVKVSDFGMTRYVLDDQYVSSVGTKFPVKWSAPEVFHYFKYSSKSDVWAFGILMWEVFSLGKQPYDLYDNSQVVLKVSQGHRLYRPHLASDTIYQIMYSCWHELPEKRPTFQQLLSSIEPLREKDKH
Sequence of Calcium/calmodulin-dependent protein kinase type II subunit gamma (Homo sapiens) (Q13555 whole entry): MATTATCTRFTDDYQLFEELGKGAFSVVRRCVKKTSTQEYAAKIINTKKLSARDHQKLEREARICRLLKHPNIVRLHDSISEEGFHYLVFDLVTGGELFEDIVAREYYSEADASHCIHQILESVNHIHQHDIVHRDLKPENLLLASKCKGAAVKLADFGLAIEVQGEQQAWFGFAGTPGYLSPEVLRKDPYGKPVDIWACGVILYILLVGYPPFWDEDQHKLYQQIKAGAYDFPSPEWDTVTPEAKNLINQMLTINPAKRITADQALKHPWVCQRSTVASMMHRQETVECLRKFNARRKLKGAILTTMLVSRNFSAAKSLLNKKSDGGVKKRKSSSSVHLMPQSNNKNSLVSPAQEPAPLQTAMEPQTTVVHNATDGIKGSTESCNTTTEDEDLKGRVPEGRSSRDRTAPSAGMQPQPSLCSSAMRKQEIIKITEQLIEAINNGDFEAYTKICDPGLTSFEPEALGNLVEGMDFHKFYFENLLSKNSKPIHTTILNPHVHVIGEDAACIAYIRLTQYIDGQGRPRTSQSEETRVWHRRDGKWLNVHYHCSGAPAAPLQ
Sequence of Mitogen-activated protein kinase 10 (P53779 whole entry): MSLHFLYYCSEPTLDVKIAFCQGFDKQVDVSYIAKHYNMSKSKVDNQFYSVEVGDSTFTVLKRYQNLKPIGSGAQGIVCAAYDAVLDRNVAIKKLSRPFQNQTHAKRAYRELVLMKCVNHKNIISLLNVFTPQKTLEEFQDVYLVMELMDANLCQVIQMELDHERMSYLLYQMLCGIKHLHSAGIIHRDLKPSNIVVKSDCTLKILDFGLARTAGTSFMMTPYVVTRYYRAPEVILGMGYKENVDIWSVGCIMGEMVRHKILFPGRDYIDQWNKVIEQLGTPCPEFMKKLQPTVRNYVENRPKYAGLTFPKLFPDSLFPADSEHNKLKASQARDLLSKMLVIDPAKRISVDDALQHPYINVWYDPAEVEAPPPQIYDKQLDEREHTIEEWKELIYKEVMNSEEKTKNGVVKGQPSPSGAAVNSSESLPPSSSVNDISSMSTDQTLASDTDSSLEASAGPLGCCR
Sequence of Fibroblast growth factor receptor 4 (Homo sapiens) (P22455 22-802 limits assumed): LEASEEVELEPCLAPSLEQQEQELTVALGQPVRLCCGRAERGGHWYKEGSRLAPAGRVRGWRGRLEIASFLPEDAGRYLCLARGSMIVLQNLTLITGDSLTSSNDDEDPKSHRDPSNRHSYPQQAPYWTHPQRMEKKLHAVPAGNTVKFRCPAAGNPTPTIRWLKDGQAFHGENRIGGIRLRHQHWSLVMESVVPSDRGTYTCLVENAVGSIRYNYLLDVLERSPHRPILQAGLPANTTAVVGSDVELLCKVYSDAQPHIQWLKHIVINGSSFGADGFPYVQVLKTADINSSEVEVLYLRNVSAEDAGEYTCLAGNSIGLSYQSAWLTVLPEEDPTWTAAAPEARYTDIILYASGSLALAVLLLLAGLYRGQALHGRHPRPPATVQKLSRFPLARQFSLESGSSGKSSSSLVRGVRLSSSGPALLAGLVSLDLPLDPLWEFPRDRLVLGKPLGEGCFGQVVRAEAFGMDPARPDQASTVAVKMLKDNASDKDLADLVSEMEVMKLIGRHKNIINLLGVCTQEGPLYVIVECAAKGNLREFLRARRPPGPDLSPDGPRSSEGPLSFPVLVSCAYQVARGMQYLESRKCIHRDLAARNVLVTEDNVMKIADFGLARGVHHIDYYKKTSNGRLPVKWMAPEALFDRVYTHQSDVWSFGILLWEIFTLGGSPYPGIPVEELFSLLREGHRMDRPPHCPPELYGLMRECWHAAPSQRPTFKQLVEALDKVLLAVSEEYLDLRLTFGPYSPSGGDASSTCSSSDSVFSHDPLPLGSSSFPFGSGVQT
Sequence of Rho-associated protein kinase 2 (Homo sapiens) (O75116 whole entry, looked up): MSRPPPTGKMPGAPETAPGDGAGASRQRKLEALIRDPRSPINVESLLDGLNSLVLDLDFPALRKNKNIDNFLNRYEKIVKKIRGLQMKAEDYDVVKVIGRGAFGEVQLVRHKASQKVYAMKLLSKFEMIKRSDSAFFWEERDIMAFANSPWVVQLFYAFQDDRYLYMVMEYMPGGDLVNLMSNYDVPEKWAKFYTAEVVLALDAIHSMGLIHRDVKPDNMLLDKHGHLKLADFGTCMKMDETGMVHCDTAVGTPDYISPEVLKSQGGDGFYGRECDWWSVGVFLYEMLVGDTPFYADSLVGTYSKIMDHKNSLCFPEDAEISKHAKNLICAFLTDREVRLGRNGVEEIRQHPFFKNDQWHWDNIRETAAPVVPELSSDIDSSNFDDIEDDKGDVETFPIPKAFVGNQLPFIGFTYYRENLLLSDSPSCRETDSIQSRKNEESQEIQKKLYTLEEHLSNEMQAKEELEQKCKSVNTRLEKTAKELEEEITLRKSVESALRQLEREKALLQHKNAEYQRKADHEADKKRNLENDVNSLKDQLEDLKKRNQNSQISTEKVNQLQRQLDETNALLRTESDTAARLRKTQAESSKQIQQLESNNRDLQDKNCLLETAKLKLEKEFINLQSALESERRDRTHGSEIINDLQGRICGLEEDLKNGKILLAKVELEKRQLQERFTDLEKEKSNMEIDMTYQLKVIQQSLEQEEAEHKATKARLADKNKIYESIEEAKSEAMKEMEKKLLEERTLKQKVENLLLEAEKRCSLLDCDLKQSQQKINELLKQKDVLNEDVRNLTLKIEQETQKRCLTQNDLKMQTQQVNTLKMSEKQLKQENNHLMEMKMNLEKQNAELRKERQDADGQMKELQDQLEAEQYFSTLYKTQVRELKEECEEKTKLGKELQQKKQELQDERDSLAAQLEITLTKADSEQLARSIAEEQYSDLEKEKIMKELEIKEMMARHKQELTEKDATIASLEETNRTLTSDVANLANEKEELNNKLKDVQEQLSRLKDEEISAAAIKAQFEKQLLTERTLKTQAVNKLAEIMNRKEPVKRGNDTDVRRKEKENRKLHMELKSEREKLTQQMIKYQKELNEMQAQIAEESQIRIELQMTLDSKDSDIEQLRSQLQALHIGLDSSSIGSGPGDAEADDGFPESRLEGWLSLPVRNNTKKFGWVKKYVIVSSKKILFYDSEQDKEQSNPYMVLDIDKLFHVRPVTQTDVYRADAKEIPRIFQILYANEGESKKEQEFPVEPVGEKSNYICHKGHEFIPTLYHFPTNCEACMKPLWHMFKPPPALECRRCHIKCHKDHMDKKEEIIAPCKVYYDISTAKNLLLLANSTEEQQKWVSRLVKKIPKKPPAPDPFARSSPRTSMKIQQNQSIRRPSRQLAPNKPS

Regarding `CNc1cc(Oc2cc(C(=O)Nc3cc(N4CCN(C)CC4)cc(C(F)(F)F)c3)ccc2C)ncn1`, the values for the inhibition in experiment [1], in experiment [2] and in [3] were 14.5%, 2% and -3.5%, respectively.

On to `CCN1CCN(Cc2ccc(NC(=O)c3ccc(C)c(/C=C/c4cnc5[nH]ccc5c4OC)c3)cc2C(F)(F)F)CC1`, for which the residual activity in experiment [4] was determined as 52%; in [7] it was 100%; in experiment [8] it was 8.1%; in experiment [10] it was 1.6%. Moreover, it took 3.31 µM to reach half-maximal inhibition in experiment [5] (IC50). The inhibition turned out to be 17% in experiment [6] and 74% in [9].

For the compound `CCN1CCN(Cc2ccc(NC(=O)c3ccc(C)c(Oc4ccnc5[nH]ccc45)c3)cc2C(F)(F)F)CC1`, the figures for the inhibition in experiment [11] and in experiment [14] were 2.3% and 81%, respectively. Further, the inhibition entry in experiment [12], in [13] and in experiment [15] was “inactive” in each case.
